Target: OR4A8 (Homo sapiens) (UniProt P0C604)
Settings: stereoisomer not certain
Method in brief: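 Each receptor–molecule pair is labelled responsive or non-responsive (inactive) according to whether the original authors judged the measured signal statistically different from baseline. The data were taken from the main text and supplementary material of published papers and checked for typos and inconsistencies. Assay methods differed by source, with transient luciferase assays in mammalian cell lines being common.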
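Also: active if original authors judged signal statistically different from baseline.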

Chain of OR4A8 (Homo sapiens) (P0C604 whole entry): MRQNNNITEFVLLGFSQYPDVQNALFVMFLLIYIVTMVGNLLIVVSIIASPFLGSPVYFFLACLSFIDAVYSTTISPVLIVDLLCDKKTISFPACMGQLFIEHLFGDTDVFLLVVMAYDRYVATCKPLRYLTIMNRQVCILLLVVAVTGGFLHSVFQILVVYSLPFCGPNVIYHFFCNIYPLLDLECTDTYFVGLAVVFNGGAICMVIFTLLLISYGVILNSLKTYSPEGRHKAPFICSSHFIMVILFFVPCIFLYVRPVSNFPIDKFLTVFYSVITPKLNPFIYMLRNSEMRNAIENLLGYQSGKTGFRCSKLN

## CC1CCCCCCCCCCCCC(=O)C1 (configuration not stated)
  odorant receptor agonist call: inactive

## CC(=O)c1c(C)c([N+](=O)[O-])c(C(C)(C)C)c([N+](=O)[O-])c1C
  odorant receptor agonist call: inactive

Source: the M2OR odorant receptor database
